Test results: ChEMBL document CHEMBL1156450, “Naloxone acts as a potent analgesic in transgenic mouse models of sickle cell anemia” (Proc Natl Acad Sci U S A, 2007)
pKd: −log10 of the molar value. Activity calls are given as the source filed them. No cut-off for these calls is given here.

How the values were obtained:
Mus musculus [1] = assay: Antinociceptive effect in icv dosed C57BL/6J mouse after 10 mins by heat tail flick test; assay type: functional
Method in brief: (§1)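 Male mice aged 10–12 weeks, housed on a 12-h light/dark cycle. Radiant heat was aimed at the dorsal tail and the latency to flick was recorded. Dosing volumes were 5 μl per mouse for i.c.v. and i.t. and 10 ml/kg for s.c. At least three groups of 8–10 mice per paradigm; each mouse was used once. ED50 with 95% confidence intervals came from a parallel line assay.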

Mus musculus [2] = assay: Antinociceptive effect in icv dosed sickle cell anemic NY1DD transgenic mouse after 10 mins by heat tail flick test; assay type: functional; method in brief: as §1
Mus musculus [3] = assay: Antinociceptive effect in sc dosed C57BL/6J mouse after 60 mins by heat tail flick test; details: 1 h
Mus musculus [4] = species: Mus musculus; assay: Decrease in analgesic activity in CCL5 pretreated C57BL/6J mouse; assay type: functional, organism-based
Method in brief: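 C57BL/6J mice were pretreated i.c.v. with murine RANTES (CCL5) at two doses 20 min before i.c.v. morphine, then tested by radiant heat tail-flick. The antagonist ED50 of RANTES was given with a 95% confidence interval. For reversal, 50 ng Met-RANTES per mouse was given 2 h before RANTES.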

Mus musculus [5] = assay: Antinociceptive effect in intrathecally dosed C57BL/6J mouse after 10 mins by heat tail flick test; assay type: functional; method in brief: as §1
Mus musculus [6] = assay: Antinociceptive effect in sc dosed sickle cell anemic NY1DD transgenic mouse after 60 mins by heat tail flick test; assay type: functional; details: 1 h; method in brief: as §1
Mus musculus [7] = assay: Antinociceptive effect in […] dosed sickle cell anemic NY1DD transgenic mouse after 10 mins by heat tail flick test; assay type: functional
Mus musculus [8] = assay: Reduction of analgesic activity in NY1DD transgenic mouse pretreated with Met-RANTES 2 hrs before drug administration; assay type: functional, organism-based
Method in brief: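 NY1DD mice received Met-RANTES at 50 ng per mouse 2 h before the test drug. Analgesia was measured by radiant heat tail-flick.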

[9] = target: T1, C-C chemokine receptor type 5 (Mus musculus, UniProt P51682); assay: Binding affinity to CCR5 in NY1DD transgenic mouse brain membrane; assay type: tissue-based
Method in brief: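 [3H]Naloxone saturation binding on pooled brains (cerebellum removed) from three mice. Tissue was homogenized in ice-cold Hepes pH 7.4, washed repeatedly with a 90-min ice step to deplete endogenous opiates, and used as a 2% suspension. Incubation was 90 min at room temperature; nonspecific binding was defined with 10 μM naloxone. Samples were filtered on PEI-soaked GF/C and counted by scintillation. Kd came from global fitting. Triplicates; 2–3 experiments, mean ± SEM.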

[10] = target: T1, C-C chemokine receptor type 5; assay: Binding affinity to CCR5 in C57BL/6J mouse brain membrane; assay type: cell membranes
Mus musculus [11] = species: Mus musculus; assay: Down-regulation of CCR5 mRNA expression in C57BL/6J mouse; assay type: functional, organism-based
Method in brief: (§2)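 C57BL/6J and NY1DD mice received 25 pmol per mouse of drug or 0.9% saline (5 μl). Brains were removed 10 min later, frozen in liquid N2 and used for RNA isolation and cDNA microarray hybridization (control RNA labeled with Cy3-dCTP; 42°C for 16 h).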

Mus musculus [12] = assay: Antinociceptive effect in icv dosed sickle cell anemic hBERK1 transgenic mouse after 10 mins by heat tail flick test; assay type: functional; method in brief: as §1
Mus musculus [13] = species: Mus musculus; assay: Down-regulation of CCR5 mRNA expression in sickle cell anemic NY1DD transgenic mouse; assay type: functional, organism-based; method in brief: as §2
Mus musculus [14] = assay: Antinociceptive effect in NY1DD transgenic mouse assessed as partial agonist response at 8 nmol, icv by heat tail flick test; assay type: functional
Mus musculus [15] = species: Mus musculus; assay: Antinociceptive effect in NY1DD transgenic mouse assessed as partial agonist response at 2.5 nmol by heat tail flick test; assay type: functional
Mus musculus [16] = assay: Antinociceptive effect in intrathecally dosed NY1DD transgenic mouse after 6 hrs by heat tail flick test; assay type: functional; method in brief: as §1
Mus musculus [17] = assay: Antinociceptive effect in icv dosed NY1DD transgenic mouse after 1 hr by heat tail flick test; assay type: functional; method in brief: as §1

T1 sequence (P51682 whole entry): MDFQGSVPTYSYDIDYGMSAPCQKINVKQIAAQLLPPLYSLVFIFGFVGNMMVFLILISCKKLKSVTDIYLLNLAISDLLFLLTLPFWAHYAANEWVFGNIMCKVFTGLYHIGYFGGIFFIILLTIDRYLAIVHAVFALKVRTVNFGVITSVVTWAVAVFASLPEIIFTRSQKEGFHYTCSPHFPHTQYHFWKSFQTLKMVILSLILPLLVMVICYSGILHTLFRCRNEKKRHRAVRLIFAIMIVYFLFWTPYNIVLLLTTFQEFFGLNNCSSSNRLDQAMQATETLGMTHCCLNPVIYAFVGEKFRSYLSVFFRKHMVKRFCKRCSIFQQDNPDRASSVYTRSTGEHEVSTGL

SMILES: CN1CC[C@]23c4c5ccc(O)c4O[C@H]2[C@@H](O)C=C[C@H]3[C@H]1C5 [MORPHINE]
- ED50 (Mus musculus [1]): 2.7 nmol
- ED50 (Mus musculus [2]): 3.95 nmol
- ED50 (Mus musculus [3]): 6.47 µmol/kg
- Activity (Mus musculus [4]): Active
- ED50 (Mus musculus [5]): 0.088 nmol
- ED50 (Mus musculus [6]): 2.36 µmol/kg
- ED50 (Mus musculus [7]): 0.085 nmol

SMILES: C=CCN1CC[C@]23c4c5ccc(O)c4O[C@H]2C(=O)CC[C@@]3(O)[C@H]1C5 [NALOXONE]
- Activity (Mus musculus [8]): Active
- ED50 (Mus musculus [2]): 0.014 nmol
- pKd [9]: 7.98
- pKd [10]: 7.68
- Activity (Mus musculus [11]): inactive
- ED50 (Mus musculus [12]): 0.03 nmol
- ED50 (Mus musculus [6]): 2.83 µmol/kg
- Activity (Mus musculus [13]): Active
- ED50 (Mus musculus [7]): 0.045 nmol

SMILES: O=C1CC[C@@]2(O)[C@H]3Cc4ccc(O)c5c4[C@@]2(CCN3CC2CC2)[C@H]1O5 [NALTREXONE]
- Activity (Mus musculus [14]): 33%

SMILES: Oc1ccc2c3c1O[C@H]1c4[nH]c5ccccc5c4C[C@@]4(O)[C@@H](C2)N(CC2CC2)CC[C@]314 [NALTRINDOLE]
- Activity (Mus musculus [15]): 10%

SMILES: Oc1ccc2c3c1O[C@H]1c4[nH]c5c(c4C[C@@]4(O)[C@@H](C2)N(CC2CC2)CC[C@]314)C[C@@]1(O)[C@H]2Cc3ccc(O)c4c3[C@@]1(CCN2CC1CC1)[C@H]5O4 [NORBINALTORPHIMINE]
- ED50 (Mus musculus [16]): 0.46 nmol
- ED50 (Mus musculus [17]): 1.55 nmol
